According to ChEMBL document CHEMBL1671867, “Novel polymyxin derivatives carrying only three positive charges are effective antibacterial agents” (Antimicrob Agents Chemother, 2008):
In brackets after ≈: the same amount, converted by molar mass. Bridge positions count the residues as written; N and C are the ends. Square brackets hold non-standard residues; d marks the D form. Peptide text beside a SMILES is read from it. * marks the point of attachment. Octanoyl = CCCCCCCC(=O)*; Dab = NCC[C@H](N)C(=O)O; Abu = CC[C@H](N)C(=O)O

Key:
Escherichia coli [1] = assay: Antibacterial activity against Escherichia coli IH3080 assessed as growth inhibition at 10 ug after 18 hrs by […] in presence of 1 ug/ml rifampin; type: functional
Escherichia coli [2] = assay: Antibacterial activity against Escherichia coli IH3080 assessed as growth inhibition at 10 ug after 18 hrs by […]; type: functional
Escherichia coli [3] = assay: Antibacterial activity against Escherichia coli by CLSI M7-A7 agar dilution method; type: functional
Procedure, shortened: (§1)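 Agar dilution on Mueller-Hinton agar with test substance at 0.25 to 32 μg/ml in twofold steps. Spots of about 10^4 CFU applied with a multipoint inoculator.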

Escherichia coli [4] = assay: Antibacterial activity against Escherichia coli IH3080 by CLSI M7-A7 agar dilution method; type: functional
Escherichia coli [5] = assay: Antibacterial activity against Escherichia coli ATCC […] by CLSI M7-A7 agar dilution method; type: functional
Enterobacter cloacae [6] = assay: Antibacterial activity against Enterobacter cloacae by CLSI M7-A7 agar dilution method; type: functional
Escherichia coli [7] = assay: Antibacterial activity against Escherichia coli SC 9252 by CLSI M7-A7 agar dilution method; type: functional
Escherichia coli [8] = assay: Antibacterial activity against Escherichia coli SC 9253 by CLSI M7-A7 agar dilution method; type: functional; procedure, shortened: as §1
Klebsiella pneumoniae [9] = assay: Antibacterial activity against Klebsiella pneumoniae CCUG45421 by CLSI M7-A7 agar dilution method; type: functional; procedure, shortened: as §1
Candida albicans = assay: Antibacterial activity against Candida albicans ATCC 28366 by CLSI M7-A7 agar dilution method; type: functional
Serratia marcescens = assay: Antibacterial activity against Serratia marcescens ATCC 8100 by CLSI M7-A7 agar dilution method; type: functional; procedure, shortened: as §1
Klebsiella oxytoca [10] = assay: Antibacterial activity against Klebsiella oxytoca CCUG51683 by CLSI M7-A7 agar dilution method; type: functional; procedure, shortened: as §1
Klebsiella pneumoniae [11] = assay: Antibacterial activity against Klebsiella pneumoniae by CLSI M7-A7 agar dilution method; type: functional; procedure, shortened: as §1
Klebsiella oxytoca [12] = assay: Antibacterial activity against Klebsiella oxytoca ATCC 13182 by CLSI M7-A7 agar dilution method; type: functional; procedure, shortened: as §1
Staphylococcus aureus = assay: Antibacterial activity against Staphylococcus aureus ATCC 25923 by CLSI M7-A7 agar dilution method; type: functional; procedure, shortened: as §1
Citrobacter freundii = assay: Antibacterial activity against Citrobacter freundii ATCC 8090 by CLSI M7-A7 agar dilution method; type: functional
Pseudomonas aeruginosa = assay: Antibacterial activity against Pseudomonas aeruginosa ATCC 27853 by CLSI M7-A7 agar dilution method; type: functional; procedure, shortened: as §1
Acinetobacter baumannii [13] = assay: Antibacterial activity against Acinetobacter baumannii ATCC 19606 by CLSI M7-A7 agar dilution method; type: functional
Enterobacter cloacae [14] = assay: Antibacterial activity against Enterobacter cloacae ATCC 23355 by CLSI M7-A7 agar dilution method; type: functional
Acinetobacter baumannii [15] = assay: Antibacterial activity against Acinetobacter baumannii by CLSI M7-A7 agar dilution method; type: functional
Enterobacter cloacae [16] = assay: Antibacterial activity against Enterobacter cloacae CCUG52947 by CLSI M7-A7 agar dilution method; type: functional
[17] = Inhibition of [3H]gentamicin binding to brush border membrane of renal cortex
Procedure, shortened: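 Brush border membrane vesicles prepared from male albino rat renal cortex by Mg2+-EGTA precipitation. Incubated with 20 μM [3H]gentamicin in 10 mM HEPES pH 7.5 with 300 mM mannitol, with or without compound, 60 min at 4°C. Then filtered, washed, and bound radioactivity counted by scintillation. IC50 fitted with the Hill equation.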

CCCCCCCC(=O)N[C@@H](C)C(=O)N[C@H](C(=O)N[C@H](CO)C(=O)N[C@H]1CCNC(=O)[C@H]([C@@H](C)O)NC(=O)[C@H](CCN)NC(=O)[C@H](CCN)NC(=O)[C@H](CC(C)C)NC(=O)[C@H](Cc2ccccc2)NC(=O)[C@H](CCN)NC1=O)[C@@H](C)O
inhibition zone (IZ) (Escherichia coli [1]): 200 mm2
inhibition zone (IZ) (Escherichia coli [2]): 160 mm2

CCCCCCCC(=O)N[C@H](C)C(=O)N[C@H](C)C(=O)N[C@H]1CCNC(=O)[C@H]([C@@H](C)O)NC(=O)[C@H](CCN)NC(=O)[C@H](CCN)NC(=O)[C@H](CC(C)C)NC(=O)[C@H](Cc2ccccc2)NC(=O)[C@H](CCN)NC1=O
inhibition zone (IZ) (Escherichia coli [1]): 200 mm2
inhibition zone (IZ) (Escherichia coli [2]): 0 mm2

CCCCCCCC(=O)N[C@H](C(=O)N[C@H](CO)C(=O)N[C@H]1CCNC(=O)[C@H]([C@@H](C)O)NC(=O)[C@H](CCN)NC(=O)[C@H](CCN)NC(=O)[C@H]([C@@H](C)O)NC(=O)[C@H](Cc2ccccc2)NC(=O)[C@H](CCN)NC1=O)[C@@H](C)O
inhibition zone (IZ) (Escherichia coli [1]): 190 mm2
inhibition zone (IZ) (Escherichia coli [2]): 172 mm2

CCCCCCCC(=O)N[C@H](C(=O)N[C@@H](CC)C(=O)N[C@H]1CCNC(=O)[C@H]([C@@H](C)O)NC(=O)[C@H](CCN)NC(=O)[C@H](CC)NC(=O)[C@H](CC(C)C)NC(=O)[C@@H](Cc2ccccc2)NC(=O)[C@H](CCN)NC1=O)[C@@H](C)O (Octanoyl-T[Abu][Dab][Dab][dF]L[Abu][Dab]T; lactam 3-C)
inhibition zone (IZ) (Escherichia coli [1]): 10 mm2
inhibition zone (IZ) (Escherichia coli [2]): 0 mm2

CCCCCCCC(=O)N[C@H](C(=O)N[C@@H](CC)C(=O)N[C@H]1CCNC(=O)[C@H](CC(C)C)NC(=O)[C@H](CCN)NC(=O)[C@H](CCN)NC(=O)[C@H](CC(C)C)NC(=O)[C@@H](Cc2ccccc2)NC(=O)[C@H](CCN)NC1=O)[C@@H](C)O (Octanoyl-T[Abu][Dab][Dab][dF]L[Dab][Dab]L; lactam 3-C)
inhibition zone (IZ) (Escherichia coli [1]): 180 mm2
inhibition zone (IZ) (Escherichia coli [2]): 50 mm2

CCCCCCCC(=O)N[C@H](C(=O)N[C@@H](CCN)C(=O)N[C@H]1CCNC(=O)[C@H]([C@@H](C)O)NC(=O)[C@H](CC)NC(=O)[C@H](CCN)NC(=O)[C@H](CC(C)C)NC(=O)[C@@H](Cc2ccccc2)NC(=O)[C@H](CCN)NC1=O)[C@@H](C)O (Octanoyl-T[Dab][Dab][Dab][dF]L[Dab][Abu]T; lactam 3-C)
inhibition zone (IZ) (Escherichia coli [1]): 170 mm2
inhibition zone (IZ) (Escherichia coli [2]): 0 mm2

CCCCCCCC(=O)N[C@H](C(=O)N[C@@H](CC)C(=O)N[C@H]1CCNC(=O)[C@H]([C@@H](C)O)NC(=O)[C@H](CCN)NC(=O)[C@H](CCN)NC(=O)[C@H](CC(C)C)NC(=O)[C@@H](Cc2ccccc2)NC(=O)[C@H](CCN)NC1=O)[C@@H](C)O (Octanoyl-T[Abu][Dab][Dab][dF]L[Dab][Dab]T; lactam 3-C)
MIC (Escherichia coli [3]): > 16 µg/mL
MIC (Escherichia coli [4]): > 32 µg/mL
inhibition zone (IZ) (Escherichia coli [1]): 194 mm2
MIC (Escherichia coli [5]): > 32 µg/mL
MIC (Enterobacter cloacae [6]): > 32 µg/mL
MIC (Escherichia coli [7]): > 32 µg/mL
MIC (Escherichia coli [8]): > 32 µg/mL
MIC (Klebsiella pneumoniae [9]): > 32 µg/mL
MIC (Candida albicans): > 32 µg/mL
MIC (Serratia marcescens): > 32 µg/mL
MIC (Klebsiella oxytoca [10]): 32 µg/mL (≈ 29.8 µM)
MIC (Klebsiella pneumoniae [11]): > 32 µg/mL
MIC (Klebsiella oxytoca [12]): 32 µg/mL (≈ 29.8 µM)
MIC (Staphylococcus aureus): > 32 µg/mL
inhibition zone (IZ) (Escherichia coli [2]): 32 mm2
MIC (Citrobacter freundii): 16 µg/mL (≈ 14.9 µM)
MIC (Pseudomonas aeruginosa): > 32 µg/mL
MIC (Acinetobacter baumannii [13]): > 32 µg/mL
MIC (Enterobacter cloacae [14]): 32 µg/mL (≈ 29.8 µM)
MIC (Acinetobacter baumannii [15]): > 32 µg/mL
MIC (Enterobacter cloacae [16]): > 32 µg/mL

CCCCCCCC(=O)N[C@H](C(=O)N[C@H](C)C(=O)N[C@H]1CCNC(=O)[C@H]([C@@H](C)O)NC(=O)[C@H](CCN)NC(=O)[C@H](CCN)NC(=O)[C@H]([C@@H](C)O)NC(=O)[C@H](Cc2ccccc2)NC(=O)[C@H](CCN)NC1=O)[C@@H](C)O
inhibition zone (IZ) (Escherichia coli [1]): 230 mm2
inhibition zone (IZ) (Escherichia coli [2]): 60 mm2

GENTAMICIN
IC50 [17]: 90.2 µM

CCCCCCCC(=O)N[C@H](C(=O)N[C@@H](C(=O)N[C@H]1CCNC(=O)[C@H]([C@@H](C)O)NC(=O)[C@H](CCN)NC(=O)[C@H](CCN)NC(=O)[C@H]([C@@H](C)O)NC(=O)[C@H](Cc2ccccc2)NC(=O)[C@H](CCN)NC1=O)[C@@H](C)O)[C@@H](C)O
inhibition zone (IZ) (Escherichia coli [1]): 250 mm2
inhibition zone (IZ) (Escherichia coli [2]): 200 mm2

CC(C)C[C@@H]1NC(=O)[C@@H](Cc2ccccc2)NC(=O)[C@H](CCN)NC(=O)[C@@H](NC(=O)[C@H](CCN)NC(=O)[C@@H](N)[C@@H](C)O)CCNC(=O)[C@H]([C@@H](C)O)NC(=O)[C@H](CCN)NC(=O)[C@H](CCN)NC1=O [POLYMYXIN B NONAPEPTIDE] (H-T[Dab][Dab][Dab][dF]L[Dab][Dab]T; lactam 3-C)
inhibition zone (IZ) (Escherichia coli [1]): 143 mm2
inhibition zone (IZ) (Escherichia coli [2]): <=5 mm2

CCCCCCCC(=O)N[C@@H](CCN)C(=O)N[C@H](C(=O)N[C@@H](CCN)C(=O)N[C@H]1CCNC(=O)[C@H]([C@@H](C)O)NC(=O)[C@H](CCN)NC(=O)[C@H](CC)NC(=O)[C@H](CC(C)C)NC(=O)[C@@H](Cc2ccccc2)NC(=O)[C@H](CC)NC1=O)[C@@H](C)O (Octanoyl-[Dab]T[Dab][Dab][Abu][dF]L[Abu][Dab]T; lactam 4-C)
inhibition zone (IZ) (Escherichia coli [1]): 0 mm2
inhibition zone (IZ) (Escherichia coli [2]): 0 mm2

CCCCCCCC(=O)N[C@H](C(=O)N[C@@H](CCN)C(=O)N[C@H]1CCNC(=O)[C@H]([C@@H](C)O)NC(=O)[C@H](CCN)NC(=O)[C@H](CCN)NC(=O)[C@H](CC(C)C)NC(=O)[C@@H](Cc2ccccc2)NC(=O)[C@H](CC)NC1=O)[C@@H](C)O (Octanoyl-T[Dab][Dab][Abu][dF]L[Dab][Dab]T; lactam 3-C)
inhibition zone (IZ) (Escherichia coli [1]): 100 mm2
inhibition zone (IZ) (Escherichia coli [2]): 0 mm2

CCCCCCCC(=O)N[C@H](C(=O)N[C@@H](CC(N)=O)C(=O)N[C@H]1CCNC(=O)[C@H]([C@@H](C)O)NC(=O)[C@H](CCN)NC(=O)[C@H](CCN)NC(=O)[C@H](CC(C)C)NC(=O)[C@H](Cc2ccccc2)NC(=O)[C@H](CCN)NC1=O)[C@@H](C)O (Octanoyl-TN[Dab][Dab]FL[Dab][Dab]T; lactam 3-C)
inhibition zone (IZ) (Escherichia coli [1]): 180 mm2
inhibition zone (IZ) (Escherichia coli [2]): 10 mm2

CCCCCCCC(=O)N[C@H](C(=O)N[C@@H](CCN)C(=O)N[C@H]1CCNC(=O)[C@H]([C@@H](C)O)NC(=O)[C@H](CCN)NC(=O)[C@H](CC)NC(=O)[C@H](CC(C)C)NC(=O)[C@@H](Cc2ccccc2)NC(=O)[C@H](CCN)NC1=O)[C@@H](C)O (Octanoyl-T[Dab][Dab][Dab][dF]L[Abu][Dab]T; lactam 3-C)
inhibition zone (IZ) (Escherichia coli [1]): 250 mm2
inhibition zone (IZ) (Escherichia coli [2]): 60 mm2

CCCCCCCC(=O)N[C@H](C(=O)N[C@H](C(=O)N[C@H](CO)C(=O)N[C@H]1CCNC(=O)[C@H]([C@@H](C)O)NC(=O)[C@H](CCN)NC(=O)[C@H](CCN)NC(=O)[C@H](CC(C)C)NC(=O)[C@H](Cc2ccccc2)NC(=O)[C@H](CCN)NC1=O)[C@@H](C)O)[C@@H](C)O
inhibition zone (IZ) (Escherichia coli [1]): 190 mm2
inhibition zone (IZ) (Escherichia coli [2]): 160 mm2

POLYMYXIN B
IC50 [17]: 39.3 µM

CCCCCCCC(=O)N[C@H](C(=O)N[C@@H](CO)C(=O)N[C@H]1CCNC(=O)[C@H]([C@@H](C)O)NC(=O)[C@H](CCN)NC(=O)[C@H](CCN)NC(=O)[C@H](CC(C)C)NC(=O)[C@H](Cc2ccccc2)NC(=O)[C@H](CCN)NC1=O)[C@@H](C)O
inhibition zone (IZ) (Escherichia coli [1]): 230 mm2
inhibition zone (IZ) (Escherichia coli [2]): 80 mm2

CCCCCCCC(=O)N[C@@H](CCN)C(=O)N[C@H](C(=O)N[C@@H](CCN)C(=O)N[C@H]1CCNC(=O)[C@H]([C@@H](C)O)NC(=O)[C@H](CC)NC(=O)[C@H](CCN)NC(=O)[C@H](CC(C)C)NC(=O)[C@@H](Cc2ccccc2)NC(=O)[C@H](CC)NC1=O)[C@@H](C)O (Octanoyl-[Dab]T[Dab][Dab][Abu][dF]L[Dab][Abu]T; lactam 4-C)
inhibition zone (IZ) (Escherichia coli [1]): 10 mm2
inhibition zone (IZ) (Escherichia coli [2]): 0 mm2
